Data reported in ChEMBL document CHEMBL2380295, “Structure-activity studies on the side chain of a simplified analog of aplysiatoxin (aplog-1) with anti-proliferative activity” (Bioorg Med Chem, 2013).

Experiments:
MDA-MB-231 = assay: Growth inhibition of human MDA-MB-231 cells after 48 hrs by sulforhodamine B assay; type: functional; details: MDA-MB-231, 48 h
Summary of the method: (§1)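 Yamori 39-line human cancer panel, NCI method with modifications. Cells plated in RPMI 1640 plus 5% FBS, attached overnight, then exposed 48 h to compound at 10^-8, 10^-7, 10^-6, 10^-5 and 10^-4 M. Sulforhodamine B staining read at 525 nm; % growth = 100[(T−T0)/(C−T0)] from duplicate-point averages, with T0 the time-zero absorbance. GI50 is the concentration giving 50.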

[1] = Cytotoxicity against human Raji cells assessed as cell viability at 10^-7 M; type: cell-based; details: read-out: Activity
MKN-7 = assay: Growth inhibition of human MKN7 cells after 48 hrs by sulforhodamine B assay; type: functional; details: MKN-7, 48 h; summary of the method: as §1
HT-29 = assay: Growth inhibition of human HT-29 cells after 48 hrs by sulforhodamine B assay; type: functional; details: HT-29, 48 h; summary of the method: as §1
PC-3 = assay: Growth inhibition of human PC3 cells after 48 hrs by sulforhodamine B assay; type: functional; details: PC-3, 48 h; summary of the method: as §1
MCF7 = assay: Growth inhibition of human MCF7 cells after 48 hrs by sulforhodamine B assay; type: functional; details: MCF7, 48 h; summary of the method: as §1
SF-295 = assay: Growth inhibition of human SF295 cells after 48 hrs by sulforhodamine B assay; type: functional; details: SF-295, 48 h; summary of the method: as §1
LOX IMVI = assay: Growth inhibition of human LOXIMVI cells after 48 hrs by sulforhodamine B assay; type: functional; summary of the method: as §1
SK-OV-3 = assay: Growth inhibition of human SKOV3 cells after 48 hrs by sulforhodamine B assay; type: functional; details: SK-OV-3, 48 h; summary of the method: as §1
OVCAR-5 = assay: Growth inhibition of human OVCAR5 cells after 48 hrs by sulforhodamine B assay; type: functional; details: OVCAR-5, 48 h; summary of the method: as §1
NCI-H460 = assay: Growth inhibition of human NCI-H460 cells after 48 hrs by sulforhodamine B assay; type: functional; details: NCI-H460, 48 h; summary of the method: as §1
A549 = assay: Growth inhibition of human A549 cells after 48 hrs by sulforhodamine B assay; type: functional; details: A549, 48 h; summary of the method: as §1
NCI-H226 = assay: Growth inhibition of human NCI-H226 cells after 48 hrs by sulforhodamine B assay; type: functional; details: NCI-H226, 48 h; summary of the method: as §1
[2] = Octanol-water partition coefficient, log P of the compound by HPLC analysis; type: physicochemical
Summary of the method: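 log P was estimated from HPLC retention, with column dead time measured using unretained formamide.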

MKN-74 = assay: Growth inhibition of human MKN74 cells after 48 hrs by sulforhodamine B assay; type: functional; details: MKN-74, 48 h; summary of the method: as §1
SF-268 = assay: Growth inhibition of human SF268 cells after 48 hrs by sulforhodamine B assay; type: functional; details: SF-268, 48 h; summary of the method: as §1
[3] = Growth inhibition of human BSY1 cells after 48 hrs by sulforhodamine B assay; type: functional; details: BSY-1, 48 h; summary of the method: as §1
SF-539 = assay: Growth inhibition of human SF539 cells after 48 hrs by sulforhodamine B assay; type: functional; details: SF-539, 48 h; summary of the method: as §1
[4] = Growth inhibition of human MKN1 cells after 48 hrs by sulforhodamine B assay; type: functional; details: MKN-1, 48 h; summary of the method: as §1
MKN-45 = assay: Growth inhibition of human MKN45 cells after 48 hrs by sulforhodamine B assay; type: functional; details: MKN-45, 48 h; summary of the method: as §1
[5] = Cytotoxicity against human Raji cells assessed as cell viability at 10^-6 M; type: cell-based; details: read-out: Activity
[6] = Growth inhibition of human HBC4 cells after 48 hrs by sulforhodamine B assay; type: functional; details: HBC4, 48 h; summary of the method: as §1
DU-145 = assay: Growth inhibition of human DU145 cells after 48 hrs by sulforhodamine B assay; type: functional; details: DU-145, 48 h; summary of the method: as §1
HCT-15 = assay: Growth inhibition of human HCT15 cells after 48 hrs by sulforhodamine B assay; type: functional; details: HCT-15, 48 h; summary of the method: as §1
KM12 = assay: Growth inhibition of human KM12 cells after 48 hrs by sulforhodamine B assay; type: functional; details: KM12, 48 h; summary of the method: as §1
Human gammaherpesvirus 4 [7] = assay: Induction of EBV-early antigen expressed in human Raji cells at 10^-6 M after 48 hrs by immunofluorescence assay relative to control; type: organism-based; details: human gammaherpesvirus 4, raji, 1 µM
Summary of the method: (§2)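 Raji B-lymphoblastoid cells (5 × 10^5/mL) in RPMI 1640 with 10% FBS, with 4 mM sodium n-butyrate as synergist and test compound at 10^-7 or 10^-6 M (final DMSO 0.4%). Incubated 48 h at 37 °C under 5% CO2. Smears were stained by indirect immunofluorescence using NPC patient serum and FITC anti-human IgG. At least 500 cells counted; % EA-positive recorded; n = 3, SEM.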

OVCAR-8 = assay: Growth inhibition of human OVCAR8 cells after 48 hrs by sulforhodamine B assay; type: functional; details: OVCAR-8, 48 h; summary of the method: as §1
U-251 = assay: Growth inhibition of human U251 cells after 48 hrs by sulforhodamine B assay; type: functional; details: U-251, 48 h; summary of the method: as §1
DMS-273 = assay: Growth inhibition of human DMS273 cells after 48 hrs by sulforhodamine B assay; type: functional; details: DMS-273, 48 h; summary of the method: as §1
DMS-114 = assay: Growth inhibition of human DMS114 cells after 48 hrs by sulforhodamine B assay; type: functional; details: DMS-114, 48 h; summary of the method: as §1
[8] = Growth inhibition of human HCC2998 cells after 48 hrs by sulforhodamine B assay; type: functional; details: HCC 2998, 48 h; summary of the method: as §1
[9] = biological target: T1, Protein kinase C delta type (Homo sapiens, UniProt Q05655); assay: Inhibition of [3H]PDBu binding to PKCdelta-C1B domain peptide (unknown origin)
Summary of the method: (§3)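 Competitive [3H]PDBu binding used 14 or 40 nM PKCδ C1 peptide and 20 nM [3H]PDBu (19.6 Ci/mmol), in 50 mM Tris-maleate (pH 7.4 at 4 °C) with 50 µg/mL phosphatidylserine, 3 mg/mL bovine γ-globulin and varied inhibitor concentrations. IC50 was taken as 50% inhibition of specific binding. Ki was derived by the Sharkey–Blumberg method.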

[10] = Growth inhibition of human RXF631L cells after 48 hrs by sulforhodamine B assay; type: functional; details: RXF 631, 48 h; summary of the method: as §1
NCI-H23 = assay: Growth inhibition of human NCI-H23 cells after 48 hrs by sulforhodamine B assay; type: functional; details: NCI-H23, 48 h; summary of the method: as §1
MKN-28 = assay: Growth inhibition of human MKN28 cells after 48 hrs by sulforhodamine B assay; type: functional; details: MKN-28, 48 h; summary of the method: as §1
St-4 = assay: Growth inhibition of human St-4 cells after 48 hrs by sulforhodamine B assay; type: functional; details: St-4, 48 h; summary of the method: as §1
SNB-75 = assay: Growth inhibition of human SNB75 cells after 48 hrs by sulforhodamine B assay; type: functional; details: SNB-75, 48 h; summary of the method: as §1
OVCAR-3 = assay: Growth inhibition of human OVCAR3 cells after 48 hrs by sulforhodamine B assay; type: functional; details: OVCAR-3, 48 h; summary of the method: as §1
[11] = Growth inhibition of human HBC5 cells after 48 hrs by sulforhodamine B assay; type: functional; details: HBC5, 48 h; summary of the method: as §1
SNB-78 = assay: Growth inhibition of human SNB78 cells after 48 hrs by sulforhodamine B assay; type: functional; details: SNB-78, 48 h; summary of the method: as §1
Human gammaherpesvirus 4 [12] = assay: Induction of EBV-early antigen expressed in human Raji cells at 10^-7 M after 48 hrs by immunofluorescence assay relative to control; type: organism-based; details: human gammaherpesvirus 4, raji, 0.1 µM; summary of the method: as §2
ACHN = assay: Growth inhibition of human ACHN cells after 48 hrs by sulforhodamine B assay; type: functional; summary of the method: as §1
NCI-H522 = assay: Growth inhibition of human NCI-H522 cells after 48 hrs by sulforhodamine B assay; type: functional; details: NCI-H522, 48 h; summary of the method: as §1
[13] = biological target: T1, Protein kinase C delta type; assay: Inhibition of [3H]PDBu binding to PKCdelta-C1A domain peptide (unknown origin); summary of the method: as §3
HCT-116 = assay: Growth inhibition of human HCT116 cells after 48 hrs by sulforhodamine B assay; type: functional; details: HCT-116, 48 h; summary of the method: as §1
OVCAR-4 = assay: Growth inhibition of human OVCAR4 cells after 48 hrs by sulforhodamine B assay; type: functional; details: OVCAR-4, 48 h; summary of the method: as §1

T1 sequence (Q05655 whole entry, the tested form may be a part): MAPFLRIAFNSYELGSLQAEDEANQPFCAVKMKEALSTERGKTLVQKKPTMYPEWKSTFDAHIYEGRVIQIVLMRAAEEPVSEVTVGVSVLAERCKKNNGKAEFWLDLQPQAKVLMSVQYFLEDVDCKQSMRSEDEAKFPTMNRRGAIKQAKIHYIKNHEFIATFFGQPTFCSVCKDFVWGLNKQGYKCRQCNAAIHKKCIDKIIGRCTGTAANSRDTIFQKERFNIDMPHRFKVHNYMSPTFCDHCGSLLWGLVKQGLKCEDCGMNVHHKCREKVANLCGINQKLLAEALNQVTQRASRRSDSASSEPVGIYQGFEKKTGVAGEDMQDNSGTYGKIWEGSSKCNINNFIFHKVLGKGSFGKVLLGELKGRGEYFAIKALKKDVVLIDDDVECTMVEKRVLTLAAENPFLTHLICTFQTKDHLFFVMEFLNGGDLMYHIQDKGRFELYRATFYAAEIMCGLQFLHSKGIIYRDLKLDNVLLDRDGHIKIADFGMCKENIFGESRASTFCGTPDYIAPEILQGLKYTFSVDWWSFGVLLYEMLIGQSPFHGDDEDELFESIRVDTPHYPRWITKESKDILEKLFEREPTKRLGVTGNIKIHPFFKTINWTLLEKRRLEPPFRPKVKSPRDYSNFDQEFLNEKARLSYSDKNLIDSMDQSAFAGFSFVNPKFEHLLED

Molecule `CC1(C)CC[C@@H]2CC(=O)O[C@@H](CO)CC(=O)O[C@@H]3C[C@@H](CCCCc4cc(O)ccc4I)O[C@@]1(C3)O2` has a GI50 (MDA-MB-231) of 1550 nM, a viability at 0.1 µM [1] of 50% and a GI50 (MKN-7) of 11.5 µM. It also gave a GI50 (HT-29) of 13.8 µM, a GI50 (PC-3) of 4.68 µM and a GI50 (MCF7) of 13.8 µM. It also gave a GI50 (SF-295) of 6.31 µM, a GI50 (LOX IMVI) of 2000 nM and a GI50 (SK-OV-3) of 15.8 µM. It also gave a GI50 (OVCAR-5) of 5.13 µM, a GI50 (NCI-H460) of 10.5 µM and a GI50 (A549) of 4.07 µM. For the same molecule, the GI50 (NCI-H226) was 12.6 µM, the logP [2] was 4.2 and the GI50 (MKN-74) was 11.7 µM. It also gave a GI50 (SF-268) of 13.8 µM, a GI50 [3] of 9.77 µM and a GI50 (SF-539) of 11 µM. The GI50 [4] was 10.7 µM, the GI50 (MKN-45) was 12 µM and the viability at 1 µM [5] was 50%. For the same molecule, the GI50 [6] was 158 nM, the GI50 (DU-145) was 12.9 µM and the GI50 (HCT-15) was 15.1 µM. For the same molecule, the GI50 (KM12) was 10.5 µM, the Activity (Human gammaherpesvirus 4 [7]) was 1.4% and the GI50 (OVCAR-8) was 16.2 µM. For the same molecule, the GI50 (U-251) was 12.9 µM, the GI50 (DMS-273) was 251 nM and the GI50 (DMS-114) was 11 µM. The GI50 [8] was 891 nM, the Ki [9] was 4.6 nM and the GI50 [10] was 12.9 µM. The GI50 (NCI-H23) was 7.94 µM, the GI50 (MKN-28) was 813 nM and the GI50 (St-4) was 427 nM. The GI50 (SNB-75) was 10.5 µM, the GI50 (OVCAR-3) was 5.89 µM and the GI50 [11] was 15.8 µM. It also gave a GI50 (SNB-78) of 15.1 µM, an Activity (Human gammaherpesvirus 4 [12]) of 1.3% and a GI50 (ACHN) of 10.7 µM. It also gave a GI50 (NCI-H522) of 11.7 µM, a Ki [13] of 110 nM and a GI50 (HCT-116) of 10.5 µM. The GI50 (OVCAR-4) was 13.8 µM.
